CTSL1 counter = blocks F. hepatica cathepsin L1 in PFM18AAP counter-screen | 300,000 tested, 0.49% active | inhibition, % at 5.96 µM | AID 1906 | recombinant F. hepatica cathepsin L1, Z-Leu-Arg-MCA fluorescence;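 active means inhibition above the mean of all tested compounds plus 3 SD, set per screening campaign, cut at about 17% in these data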
PP5 primary = PP5 (human) phosphatase inhibition; P53041; purified PP5c, OMFP substrate fluorescence; inhibition, % at 6.7 µM; 320,000 tested, 0.18% active; AID 1987;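 active means inhibition above the campaign's mean inhibition across all tested compounds plus 3 SD, cut at about 9.5% in these data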
NadD block = blocks S. aureus nicotinate mononucleotide adenylyltransferase; purified NadD enzyme, colorimetric absorbance read-out; inhibition, % at 20 µM; 360,000 tested, 0.78% active; AID 602399; in the data active means inhibition above about 26%
HCV core dimer = blocks dimerization of HCV core protein. TR-FRET GST/Flag-core106 dimerization, 1536-well. inhibition, % at 5 µM. 300,000 tested, 0.33% active;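 active means inhibition above the mean of all tested compounds plus 3 SD, set per screening campaign, cut at about 45% in these data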
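Material: Tagged HCV core106 pair (GST and Flag) | Amount: GST-core106 13.5 nM, Flag-core106 17 nM | Medium: KF-containing HEPES buffer, pH 7.45, DTT, CHAPS, BSA | Reagent: Eu donor and XL665 acceptor anti-tag antibodies | Schedule: 4 h at 22.5 °C | Technique: Time-resolved FRET, ex 340 nm, em 617 and 671 nm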
PP1 counter = blocks human PP1-alpha phosphatase, a PP5 counter-screen; P62136; purified PP1alpha, OMFP fluorescence; inhibition, % at 6.7 µM; 320,000 tested, 0.9% active; AID 2235;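 active means inhibition above the mean inhibition of all tested compounds plus 3 SD, computed separately for each screening campaign, cut at about 15% in these data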
Target sequence (P62136 whole entry, looked up): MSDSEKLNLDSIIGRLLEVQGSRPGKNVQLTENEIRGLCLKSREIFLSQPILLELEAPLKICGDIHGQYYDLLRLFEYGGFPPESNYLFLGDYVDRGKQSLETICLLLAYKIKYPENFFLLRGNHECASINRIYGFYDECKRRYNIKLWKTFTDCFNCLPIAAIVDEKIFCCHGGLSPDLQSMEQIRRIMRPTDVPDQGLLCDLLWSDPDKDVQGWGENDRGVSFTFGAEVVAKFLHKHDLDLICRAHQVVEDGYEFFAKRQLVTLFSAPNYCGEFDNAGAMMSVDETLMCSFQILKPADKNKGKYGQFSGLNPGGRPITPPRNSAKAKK
Myeloid diff 2 = promotes myeloid progenitor differentiation; ER-HoxA9 myeloid progenitors, lysozyme-GFP differentiation, flow cytometry; AID 624256; calls only at 10 µM; 360,000 tested, 1% active;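 active means normalized GFP-positive differentiation at or above the plate's own cutoff, the solvent-only control mean plus 3 SD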;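 further: cells exposed to compound for four days before flow analysis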
Myeloid diff = promotes myeloid progenitor differentiation; ER-HoxA9 myeloid progenitors, GFP/Mac1 double-positive flow; 2,300 tested, 2% active; shares compounds with Myeloid diff 2; calls only;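 active means share of green or green-and-red cells above 9 and 9% in run 1 or 4 and 3% in run 2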
GFP autofluor = counter-screen for myeloid differentiation promoters: compound fluorescence | shares compounds with Myeloid diff 2 | ER-HoxA9 myeloid progenitors, no estrogen, GFP autofluorescence flow cytometry; vehicle wells 0%, positive control 100% | fluorescence response, % (concentration not given with the values) | AID 651707 | 2,300 tested, 7.4% active;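 active means over 5% cells positive for green fluorescent reporter, or over 2% positive for both it and APC stain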
Of the large screens only hits and unclear results are named; the others gave an inactive call (follow-up assays come after a bar, where shown). Sampled rows, rich in hits. Any-hit rate of the full collection: about 3.1%.

O=C(Nc1ccccc1N1CCOCC1)c1ccc([N+](=O)[O-])o1	none | Myeloid diff inactive | GFP autofluor inactive
O=C(C1=C(O)C(=O)N(CCc2ccccc2)C1c1cccs1)c1ccco1 (stereo not drawn)	none
CCO[C@@H]1OC(C(=O)NCc2ccccc2)=C[C@H](C2CC2)[C@H]1CCCO	none
Cc1nn(CC(=O)NCc2ccccc2Cl)c(C)c1[N+](=O)[O-]	Myeloid diff 2 active | Myeloid diff inactive | GFP autofluor inactive
O=C(Nc1ccc2c(c1)OCCO2)C(C1CC1)n1c(=O)c(-c2ccccc2)nc2ccccc21 (stereo not drawn)	none (no result: CTSL1 counter, PP5 primary, NadD block, HCV core dimer, PP1 counter)
Cc1ccc(NS(=O)(=O)c2cccc(C(=O)N3CCN(C(=O)c4ccco4)CC3)c2)cc1	none (no result: CTSL1 counter, HCV core dimer)
COc1ccc(S(=O)(=O)Nc2ccccc2C)cc1	none | Myeloid diff inactive | GFP autofluor inactive
Cc1cccc(-c2cc(C(=O)Nc3ccc4c(c3)OCCO4)c3ccccc3n2)c1	none
Cc1cc(C)n(CCC(=O)N2CCN(S(=O)(=O)c3ccccc3)CC2)n1	none
CCn1c(C(=O)N2CCCC(C(=O)NCCc3ccc(C)cc3)C2)cc2sccc21 (stereo not drawn)	none | Myeloid diff inactive | GFP autofluor inactive
CCOc1ccc(CCNC(=O)CSC(=S)N2CCCC2)cc1OCC	none
CCc1c(C)[nH]n(-c2nc(-c3ccccc3)cs2)c1=O	none
COc1ccc(CCC(=O)OCC(=O)NCc2ccc(OC)c(OC)c2)cc1OC	none (no result: CTSL1 counter, PP5 primary, HCV core dimer, PP1 counter)
CC(Sc1nnc(C(F)(F)F)n1C)C(=O)Nc1ccc(S(N)(=O)=O)cc1 (stereo not drawn)	none
CCCC1=[N+](CC(=O)c2ccccc2)CCn2cccc21	none | Myeloid diff inactive | GFP autofluor inactive
CCNC(=O)C(CC(C)C)NC(=O)C(CO)NC(=O)C1CCC(=O)N1 (stereo not drawn)	none
CC(C)CC(=O)c1c[nH]c(C(=O)NCCc2ccccn2)c1	none | Myeloid diff inactive | GFP autofluor inactive
CCOc1ccc(Nc2oc(-c3ccco3)nc2C#N)cc1	Myeloid diff 2 active | Myeloid diff inactive | GFP autofluor inactive
CCCC1=[N+](CC(=O)c2ccc(Br)cc2)CCn2cccc21	none | Myeloid diff inactive | GFP autofluor inactive
O=Cc1ccc(-c2cccc([N+](=O)[O-])c2)o1	none
COc1cccc(C(NC(C)=O)c2nc(-c3ccccc3C)cs2)c1 (stereo not drawn)	none (no result: CTSL1 counter, PP5 primary, HCV core dimer, PP1 counter)
CC1CCc2sc(C(=O)NN=C3CCCC3)cc2C1 (stereo not drawn)	Myeloid diff 2 active (no result: CTSL1 counter, PP5 primary, HCV core dimer, PP1 counter) | Myeloid diff inactive | GFP autofluor inactive
Cc1ccc(S(=O)(=O)N(Cc2cc3cccc(C)c3[nH]c2=O)c2ccccc2)cc1	Myeloid diff 2 active | Myeloid diff inactive | GFP autofluor inactive
COc1nc(-c2ccccc2)nc(C)c1CC(=O)O	none | Myeloid diff inactive | GFP autofluor inactive
Cc1ccc(NS(=O)(=O)c2cccc(C(=O)NNC(=O)c3ccco3)c2)c(C)c1	Myeloid diff 2 active | Myeloid diff inactive | GFP autofluor inactive
CC(=O)n1cc(C2C(=O)CCCC2=O)c2ccccc21	none | Myeloid diff inactive | GFP autofluor inactive
Cc1nnc(NC(=O)C2CC(=O)N(c3ccc4c(c3)OCCO4)C2)s1 (stereo not drawn)	none (no result: CTSL1 counter, HCV core dimer)
COc1ccc(C2C(C(=O)Nc3cccnc3)=C(C)Nc3nc(-c4cccs4)nn32)cc1 (stereo not drawn)	none | Myeloid diff inactive | GFP autofluor inactive
C#CC[N+]1(CC#Cc2ccccc2)CCOCC1	none | Myeloid diff inactive | GFP autofluor inactive
COCCCNC(=O)Cn1nnc(-c2ccc(NC(=O)c3ccc(F)cc3)cc2)n1	none | Myeloid diff inactive | GFP autofluor inactive
CCOc1ccccc1C(=O)Nn1c(C2CCC2)nc2ccccc2c1=O	Myeloid diff 2 active | Myeloid diff inactive | GFP autofluor inactive
Cc1cc(C(=O)CN2C(=O)C(=O)N(Cc3ccco3)C2=O)c(C)n1CCc1ccc(F)cc1	PP1 counter 17 (no result: CTSL1 counter, HCV core dimer) | Myeloid diff inactive | GFP autofluor inactive
COc1ccccc1N1CCN(S(=O)(=O)CC23CCC(CC2=O)C3(C)C)CC1 (stereo not drawn)	none | Myeloid diff inactive | GFP autofluor inactive
O=C(Nc1cccc(C(F)(F)F)c1)c1cc(S(=O)(=O)N2CCCCC2)ccc1N1CCOCC1	none | Myeloid diff inactive | GFP autofluor inactive
O=c1oc2ccccc2c(Nc2ccccc2O)c1[N+](=O)[O-]	Myeloid diff 2 active | Myeloid diff inactive | GFP autofluor inactive
CC(NC(=O)Nc1ccccc1Cl)c1ccc2c(c1)OCO2 (stereo not drawn)	none
CCC(CC)C(=O)N1CCN(Cc2ccc3c(c2)OCO3)CC1	none | Myeloid diff inactive | GFP autofluor inactive
C/C(CC(=O)Nc1cc(C)ccn1)=N\NC(=O)c1ccc(C)cc1	none
CCOC(=O)C1CCCN(C(=O)CNS(=O)(=O)c2ccc(Br)s2)C1 (stereo not drawn)	Myeloid diff 2 active | Myeloid diff inactive | GFP autofluor inactive
COc1ccc(Nc2c[nH]c(=O)[nH]c2=O)cc1	none (no result: CTSL1 counter, PP5 primary, HCV core dimer, PP1 counter)
CCOC(=O)[C@H]1[C@H]2COc3ccc(Br)cc3[C@@H]2N2C(=O)CN(Cc3ccc(OC)cc3)C(=O)[C@@]12C	none (no result: CTSL1 counter, HCV core dimer)
Cc1cccc(C(=O)N2CCC[C@H]2C(=O)N2CCC[C@H]2C(=O)NCc2ccncc2)c1	none (no result: CTSL1 counter, PP5 primary, HCV core dimer, PP1 counter)
Cc1c(Br)c(O)c(Br)c2sc(=O)oc12	none | Myeloid diff inactive | GFP autofluor inactive
O=C(N/N=C/c1ccc(-c2ccc([N+](=O)[O-])cc2)o1)c1cccnc1	none
O=C(Nc1ccccc1Cl)c1c(F)c(F)c(F)c(F)c1F	none
O=C1NC(=Nc2ccc(O)cc2)S/C1=C/c1ccco1	none
Cc1cccc(N=C2NN=C(c3ccc4c(c3)OCCO4)CS2)c1	none
O=C(Cc1cccc(NC(=O)C2CCN(C(=O)C3CC3)CC2)c1)Nc1cccc(C(=O)N2CCCCC2)c1	none (no result: CTSL1 counter, PP5 primary, HCV core dimer, PP1 counter)
Fc1ccc(-c2cc3nc(-c4ccccc4)cc(N4CCOCC4)n3n2)cc1	none | Myeloid diff inactive | GFP autofluor inactive
CCCCn1c(N)c(N(CC(C)C)C(=O)CSc2nnc(-c3ccc(Cl)cc3)o2)c(=O)[nH]c1=O	none
O=C(C1CCCCN1S(=O)(=O)c1ccccc1)N1CCCCC1 (stereo not drawn)	Myeloid diff 2 active | Myeloid diff inactive | GFP autofluor inactive
CC1=CC(C)(C)N(C(=O)CCl)c2ccccc21	none
